Assay results: paper PMC4160070 (Journal of clinical pharmacology, 2014)
Read-outs that look alike come from different tables or passages of the source. Blank lines part the entries; values can stand above or below the compound they belong to.

What was measured:
[1] = Properties of the reconstituted AP301 solution; format: physicochemical; conditions: AP301 25 mg/mL, lyophilized powder reconstituted in water for injection
Aerosol characterization = format: physicochemical
Outline: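 Test compound supplied as lyophilized powder, reconstituted in water for injection to 25 mg/mL. The solution was aerosolized with an Aeroneb Solo vibrating-mesh nebulizer driven by an Aeroneb Pro-X controller. Particle distribution was measured by Next Generation Impactor at 15 L/min and by laser diffraction. Read-outs were fine particle fraction and average droplet size.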

dog = conditions: in vivo
[2] = human, in vivo, inhaled or intranasal
[3] = in vivo
healthy male subjects [4] = conditions: in vivo
healthy male subjects [5] = conditions: in vivo; remark: listed apart in the source
healthy male subjects [6] = conditions: in vivo; remark: listed apart in the source
healthy male subjects [7] = conditions: in vivo; remark: listed apart in the source
healthy male subjects [8] = conditions: in vivo; remark: listed apart in the source
healthy male subjects [9] = conditions: in vivo; remark: listed apart in the source
[10] = system: ENaC in primary type II alveolar epithelial cells; conditions: rat AEC type II cells, cited from earlier work
[11] = system: ENaC in primary type II alveolar epithelial cells; conditions: dog AEC type II cells, cited from earlier work
[12] = system: ENaC in primary type II alveolar epithelial cells; conditions: pig AEC type II cells, cited from earlier work
ENaC = conditions: cell-based studies; no reference given; cited from earlier work
[13] = system: acute lung injury (ALI) in anaesthetized domestic pigs; conditions: pigs with ALI, single nebulization of 1.0 mg/kg, observation 5 hours; cited from earlier work
animal models = conditions: various animal models; cited from earlier work
[14] = mouse, in vivo; cited from earlier work
[15] = rat, in vivo; cited from earlier work
[16] = dog, in vivo; cited from earlier work
[17] = 25 mg/mL solution, Aeroneb Solo nebulizer, laser diffraction, Apeptico Research Report, data on file
[18] = whole cell patch clamp, in the presence of AP301

- osmolarity of the solution [1]: 23 mosmol/L
- pH of the solution [1]: 4.40
- viscosity of the solution [1]: 1.07 mPa s
- average droplet size (Aerosol characterization; [17]): 3.3 μm
- mean fine particle fraction (FPF) (Aerosol characterization; [17]): about 60%
- FPF as determined by NGI (Aerosol characterization; Next Generation Impactor at 15 L/min): 60%
- maximum recommended starting dose (MRSD) (dog): 0.1 mg/kg BW
- Tmax [2]: ~5 min
- AUC(0-t) ([2]; 12 mg): 0.0333 ng·h/mL
- Cmax ([2]; 12 mg): 0.4 ± 0.6 ng/mL
- Tmax ([2]; 12 mg): 5 min
- AUC(0-t) ([2]; 30 mg): 0.0183 ng·h/mL
- Cmax ([2]; 30 mg): 0.3 ± 0.6 ng/mL
- AUC(0-t) ([2]; 60 mg): 0.93 ng·h/mL
- Cmax ([2]; 60 mg): 2.2 ± 1.4 ng/mL
- Tmax ([2]; 60 mg): 5 min
- AUC(0-t) ([2]; 90 mg): 0.758 ng·h/mL
- Cmax ([2]; 90 mg): 2.4 ± 2.1 ng/mL
- AUC(0-t) ([2]; 120 mg): 0.877 ng·h/mL
- Cmax ([2]; 120 mg): 2.2 ± 1.8 ng/mL
- Tmax ([2]; 120 mg): 2.5 min
- maximum exposure values (Cmax) at mean dose-cohort level [3]: exceeding 2.0 ng/mL
- mean Cmax values in the highest dose groups [3]: < 2.5 ng/mL
- median tmax values across dose groups [3]: 0 to 0.083 h
- subjects with post-dose FEV1 decline of ≥15% from baseline (healthy male subjects [5]): only a single subject
- content of eNO versus baseline and pooled placebo (healthy male subjects [6]): did not change
SMILES: C[C@@H]1NC(=O)CNC(=O)[C@H](CCC(=O)O)NC(=O)[C@@H]2CCCN2C(=O)[C@H]([C@@H](C)O)NC(=O)[C@H](CCC(=O)O)NC(=O)[C@H](CCCNC(=N)N)NC(=O)[C@H](CCC(N)=O)NC(=O)CNC(=O)[C@@H](N)CSSC[C@@H](C(=O)O)NC(=O)[C@H](Cc2ccc(O)cc2)NC(=O)[C@H](Cc2c[nH]c3ccccc23)NC(=O)[C@@H]2CCCN2C(=O)[C@H](CCCCN)NC(=O)[C@H](C)NC(=O)[C@H](CCC(=O)O)NC1=O [AP301]
- number of AEs considered related to AP301 inhalation (healthy male subjects [4]): 7
- overall frequency of AEs in subjects randomized to AP301 (healthy male subjects [4]): 25%
- FEV1 declines of ≥20% from baseline (healthy male subjects [5]): no FEV1 declines of ≥20% from baseline were noted in any subject
- effects on airway caliber or vital capacity (FVC, FEV1) (healthy male subjects [5]): absence of relevant dose-dependent effects
- effects on vital signs (SBP, DBP, HR) (healthy male subjects [7]): no clinically meaningful dose-or time-dependent effects
- QTc value (healthy male subjects [8]): ≤ 450 milliseconds
- changes in ECG outcome variables (healthy male subjects [8]): no clinically meaningful or remarkable dose-or time-dependent changes
- changes in safety laboratory variables (healthy male subjects [9]): No clinically meaningful or remarkable dose-or time-dependent changes
- increase of amiloride-sensitive Na+ currents (via ENaC) versus baseline [10, 18]: about 9 fold
- increase of amiloride-sensitive Na+ currents (via ENaC) versus baseline [11, 18]: ~13 fold
- increase of amiloride-sensitive Na+ currents (via ENaC) versus baseline [12, 18]: ~16 fold
- concentration range in which ENaC activation was dose-dependent (ENaC): 5 to 100 nM
- oxygenation (PaO2/FiO2) [13]: significant improvement
- pulmonary shunt fraction (Qs/Qt) [13]: reduction
- effective pharmacological dose range (animal models): 0.5–1.0 mg/kg BW
- absorption from the pulmonary compartment into the systemic circulation [14]: hardly absorbed
- absorption from the pulmonary compartment into the systemic circulation [15]: hardly absorbed
- absorption from the pulmonary compartment into the systemic circulation [16]: hardly absorbed

SMILES: N=C(N)NC(=O)c1nc(Cl)c(N)nc1N [amiloride, reference compound]
- effect on the AP301-induced increase of Na+ current [10]: could be inhibited
- effect on the AP301-induced increase of Na+ current [11]: could be inhibited
- effect on the AP301-induced increase of Na+ current [12]: could be inhibited
